# ChEMBL document CHEMBL1125075, “Synthesis of a new class of 2,3-dihydro-2-oxo-1H-benzimidazole-1-carboxylic acid derivatives as highly potent 5-HT3 receptor antagonists” (J Med Chem, 1990)
# Columns and labels:
# [1] = system: Rattus norvegicus; test: Effective dose that causes 50% reduction of serotonin effect in rats intravenously; type: functional
# How it was run: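 Rat 5-HT-induced von Bezold-Jarisch reflex. ED50 is the antagonist dose giving 50% reduction of the serotonin effect, calculated by linear regression. Means with 95% confidence limits.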
# [2] = biological target: T1, Serotonin 3 (5-HT3) receptor (Rattus norvegicus, UniProt P35563+Q9JJ16); test: Concentration that inhibits the binding of radioligand, [3H]-ICS 205930, to 5-hydroxytryptamine 3 receptor from rat cortex
# T1 sequence (P35563 whole entry): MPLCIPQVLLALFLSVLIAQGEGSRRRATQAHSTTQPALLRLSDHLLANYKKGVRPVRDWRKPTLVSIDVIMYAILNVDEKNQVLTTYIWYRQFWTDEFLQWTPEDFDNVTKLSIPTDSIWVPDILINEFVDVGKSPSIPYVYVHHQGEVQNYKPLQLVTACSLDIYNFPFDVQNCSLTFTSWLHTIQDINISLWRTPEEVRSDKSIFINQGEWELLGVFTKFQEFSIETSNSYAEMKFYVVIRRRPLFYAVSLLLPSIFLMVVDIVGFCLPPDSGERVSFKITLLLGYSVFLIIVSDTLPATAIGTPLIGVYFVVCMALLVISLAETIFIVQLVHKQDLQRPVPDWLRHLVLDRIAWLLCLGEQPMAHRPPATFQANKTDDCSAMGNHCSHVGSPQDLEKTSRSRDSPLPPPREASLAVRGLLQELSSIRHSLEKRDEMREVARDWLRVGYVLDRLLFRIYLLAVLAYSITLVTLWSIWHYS
# T1 sequence (Q9JJ16 whole entry): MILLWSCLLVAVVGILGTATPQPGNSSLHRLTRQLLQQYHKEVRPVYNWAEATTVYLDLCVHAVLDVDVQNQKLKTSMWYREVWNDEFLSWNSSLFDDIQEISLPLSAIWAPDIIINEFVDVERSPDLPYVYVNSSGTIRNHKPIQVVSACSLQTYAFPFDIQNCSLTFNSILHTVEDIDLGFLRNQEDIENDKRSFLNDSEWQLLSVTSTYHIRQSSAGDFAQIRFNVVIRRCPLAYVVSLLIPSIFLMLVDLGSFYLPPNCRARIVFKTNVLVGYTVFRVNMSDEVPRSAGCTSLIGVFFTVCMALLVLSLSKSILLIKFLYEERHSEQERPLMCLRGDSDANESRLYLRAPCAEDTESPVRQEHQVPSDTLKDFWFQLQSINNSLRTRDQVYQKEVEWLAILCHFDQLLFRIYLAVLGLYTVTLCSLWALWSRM
# How it was run: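 Rat cerebral cortex P2 fraction homogenised in 50 mM Tris·HCl pH 7.4 with 0.1% ascorbate, 4 mM CaCl2 and 10 μM pargyline, about 500 μg/mL protein. Incubated with 0.5–2.0 nM [3H]ICS 205930 (82.7 Ci/mmol) and a range of test concentrations, 30 °C for 30 min. Nonspecific binding with 10 μM reference antagonist; GF/B filtration; triplicate; Ki by computer fit.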
# [3] = Rattus norvegicus, iv, read-out: ED50
SMILES,ED50 [1],Ki [2],"ED50 [1, 3]"
CN1CC2CCC1CC2OC(=O)n1c(=O)[nH]c2ccccc21.O=C(O)CC(O)(CC(=O)O)C(=O)O (configuration not stated),18.9 nM/kg,,
CN1C2CCC1CC(NC(=O)n1c(=O)n(C)c3ccccc31)C2 (configuration not stated),,0.0017 µM,0.0054 µmol/kg
CN1C2CCC1CC(NC(=O)n1c(=O)[nH]c3ccccc31)C2 (configuration not stated),1 nM/kg,0.00375 µM,
CN1C2CCCC1CC(OC(=O)n1c(=O)[nH]c3ccccc31)C2.O=C(O)CC(O)(CC(=O)O)C(=O)O (configuration not stated),>3000 nM/kg,> 1 µM,
Cc1ccc2c(c1)[nH]c(=O)n2C(=O)OC1CC2CCC(C1)N2C (configuration not stated),,> 1 µM,> 3 µmol/kg
CN1C2CCC1CC(OC(=O)n1c(=O)[nH]c3ccccc31)C2 (configuration not stated),17.9 nM/kg,0.0214 µM,
CN1CCC(NC(=O)n2c(=O)[nH]c3ccccc32)CC1,,0.436 µM,1.52 µmol/kg
CC(=O)c1ccc2[nH]c(=O)n(C(=O)OC3CC4CCC(C3)N4C)c2c1 (configuration not stated),,> 1 µM,> 3 µmol/kg
CN1C2CCC1CC(OC(=O)n1c(=O)[nH]c3ccc(F)cc31)C2 (configuration not stated),,0.0339 µM,0.062 µmol/kg
CN1CCC(OC(=O)n2c(=O)[nH]c3ccccc32)CC1,,> 1 µM,> 3 µmol/kg
CN1C2CCC1CC(OC(=O)n1c(=O)[nH]c3cc(C(F)(F)F)ccc31)C2 (configuration not stated),,> 1 µM,> 3 µmol/kg
CN1C2CCC1CC(NC(=O)n1c(=O)[nH]c3ccccc31)C2.Cl (configuration not stated),>3000 nM/kg,> 1 µM,
CN1C2CCCC1CC(OC(=O)n1c(=O)[nH]c3ccccc31)C2.Cl (configuration not stated),10.8 nM/kg,0.00217 µM,
CN1C2CCCC1CC(NC(=O)n1c(=O)[nH]c3ccccc31)C2.Cl (configuration not stated),1.1 nM/kg,0.00153 µM,
O=C(OC1CC2CCC(C1)N2Cc1ccccc1)n1c(=O)[nH]c2ccccc21 (configuration not stated),,> 1 µM,> 3 µmol/kg
CN1C2CCC1CC(OC(=O)n1c(=O)[nH]c3cc(F)ccc31)C2 (configuration not stated),,0.0262 µM,0.204 µmol/kg
CC1CC(OC(=O)n2c(=O)[nH]c3ccccc32)CC(C)N1C (configuration not stated),,> 1 µM,> 3 µmol/kg
CN1CC2CCC1CC2OC(=O)n1c(=O)[nH]c2ccccc21.Cl (configuration not stated),>3000 nM/kg,> 1 µM,
Cc1cccc2c1[nH]c(=O)n2C(=O)OC1CC2CCC(C1)N2C (configuration not stated),,0.00794 µM,0.0301 µmol/kg
CN1C2CCC1CC(OC(=O)n1c(=O)n(C)c3ccccc31)C2 (configuration not stated),,0.012 µM,0.038 µmol/kg
CCn1c(=O)n(C(=O)NC2CC3CCC(C2)N3C)c2ccccc21 (configuration not stated),,0.0023 µM,0.0051 µmol/kg

SMILES,ED50 [1],Ki [2],"ED50 [1, 3]"
CCn1c(=O)n(C(=O)OC2CC3CCC(C2)N3C)c2ccccc21 (configuration not stated),,0.018 µM,0.0097 µmol/kg
O=C(OC1CCNCC1)n1c(=O)[nH]c2ccccc21,,0.0724 µM,0.487 µmol/kg
COc1ccc2[nH]c(=O)n(C(=O)OC3CC4CCC(C3)N4C)c2c1 (configuration not stated),,> 1 µM,
CN1C2CCC1CC(OC(=O)n1c(=O)[nH]c3ccccc31)C2.Cl (configuration not stated),3982 nM/kg,> 1 µM,
O=C(OC1CN2CCC1CC2)n1c(=O)[nH]c2ccccc21 (configuration not stated),,0.0163 µM,0.8 µmol/kg
CN1C2CCC1CC(OC(=O)n1c(=O)[nH]c3cc(Cl)ccc31)C2 (configuration not stated),,> 1 µM,> 3 µmol/kg
O=C(OC12CCN(CC1)CC2)n1c(=O)[nH]c2ccccc21,,> 1 µM,> 3 µmol/kg
Cc1cc2[nH]c(=O)n(C(=O)OC3CC4CCC(C3)N4C)c2cc1C (configuration not stated),,> 1 µM,> 3 µmol/kg
CCN1C2CCC1CC(OC(=O)n1c(=O)[nH]c3ccccc31)C2 (configuration not stated),,> 1 µM,> 3 µmol/kg
Cc1cccc2[nH]c(=O)n(C(=O)OC3CC4CCC(C3)N4C)c12 (configuration not stated),,0.306 µM,> 3 µmol/kg
C[N+]1(C)C2CCC1CC(OC(=O)n1c(=O)[nH]c3ccccc31)C2 (configuration not stated),,0.0336 µM,0.0093 µmol/kg
CN(C(=O)n1c(=O)[nH]c2ccccc21)C1CC2CCCC(C1)N2C (configuration not stated),,> 1 µM,> 3 µmol/kg
CN1C2CCCC1CC(NC(=O)n1c(=O)n(C)c3ccccc31)C2 (configuration not stated),,0.00089 µM,0.0015 µmol/kg
O=C(NC1CCN2CCCC1C2)n1c(=O)[nH]c2ccccc21 (configuration not stated),,0.0202 µM,0.289 µmol/kg
O=C(NC1CN2CCC1CC2)n1c(=O)[nH]c2ccccc21 (configuration not stated),,0.00207 µM,0.0035 µmol/kg
CN1C2CCCC1CC(NC(=O)n1c(=O)[nH]c3ccccc31)C2 (configuration not stated),905 nM/kg,0.13 µM,
O=C(NC1CC2CCC(C1)N2Cc1ccccc1)n1c(=O)[nH]c2ccccc21 (configuration not stated),,> 1 µM,> 3 µmol/kg
CN1C2CCC1C(OC(=O)n1c(=O)[nH]c3ccccc31)C2 (configuration not stated),,> 1 µM,> 3 µmol/kg
COc1ccc2c(c1)[nH]c(=O)n2C(=O)OC1CC2CCC(C1)N2C (configuration not stated),,> 1 µM,> 3 µmol/kg
CN1[C@@H]2CC[C@H]1C[C@@H](OC(=O)c1cc(Cl)cc(Cl)c1)C2 [BEMESETRON],,0.0244 µM,0.195 µmol/kg
CN1[C@@H]2CC[C@H]1C[C@@H](OC(=O)c1c[nH]c3ccccc13)C2 [TROPISETRON],,0.00171 µM,0.0021 µmol/kg
